Measured values of several laboratories.
Protocols differ between the studies behind these lines. Values after ≈ are worked out from the molar mass of the structure shown.
Organism: Staphylococcus aureus

| SMILES | effect on | technique | strain | tested at | notes | endpoint | result |
| --- | --- | --- | --- | --- | --- | --- | --- |
| COc1ccccc1Nc1cccc2nccnc12 | microbial growth |  | RN4220 |  |  | EC50 | 20 µM |
| CCOc1cc(-c2nc3ccccc3[nH]2)ccc1O | microbial growth | broth dilution | ATCC43300 MRSA |  | drug-resistant strain | MIC | 256 µg/mL (≈ 1010 µM) |
| O=C(O)c1cn(C2CC2)c2cc(N3CCNCC3)c(F)cc2c1=O | microbial growth |  | ATCC29213 |  |  | IC50 | 0.13 µg/mL (≈ 0.392 µM) |
| COC(=O)c1cc(-c2cccc(NC(=O)Nc3ccc(F)cc3)c2)on1 | microbial growth | broth dilution | ATCC29213 |  |  | MIC | > 64 µg/mL |
| CC1(C)CC[C@]2(C(=O)O)CC[C@]3(C)C(=CC[C@@H]4[C@@]5(C)CC[C@H](O)C(C)(C)[C@@H]5CC[C@]43C)[C@@H]2C1 | microbial growth |  | USA300 |  |  | MIC | 256 µg/mL (≈ 561 µM) |
| CC(=O)Oc1cccc2c1[nH]c1c(C3=C[C@@]4(OC(C)=O)CC/C=C\CCCCN5CC[C@@H]3[C@]3(C[C@@H]6/C=C\CCCCN6[C@H]34)C5)nccc12 | microbial killing |  | MRSA |  | drug-resistant strain | MFC | > 20 µg/mL |
| CN[C@H](CC(C)C)C(=O)N[C@H]1C(=O)N[C@@H](CC(N)=O)C(=O)N[C@H]2C(=O)N[C@H]3C(=O)N[C@H](C(=O)N[C@H](C(=O)O)c4cc(O)cc(O)c4-c4cc3ccc4O)[C@H](O)c3ccc(c(Cl)c3)Oc3cc2cc(c3O[C@@H]2O[C@H](CO)[C@@H](O)[C@H](O)[C@H]2O[C@H]2C[C@](C)(N)[C@H](O)[C@H](C)O2)Oc2ccc(cc2Cl)[C@H]1O | microbial killing | broth dilution | NRS107 |  |  | MBC | 1 µM |
| CCOC(=O)C1=C(C)N2NC(c3ccccc3O)N(C(Cc3c[nH]c4ccccc34)C(=O)O)C2=NC1c1ccc(Cl)cc1 (centres unmarked) | microbial killing |  |  |  | drug-resistant strain | MBC | 100 µg/mL |
| Cc1ccc2nc(-c3ccco3)n(Cc3ccccc3)c2c1 | microbial growth | broth dilution | ATCC43300 MRSA |  | drug-resistant strain | MIC | 128 µg/mL (≈ 444 µM) |
| COC(=O)c1cc(-c2cccc(NC(=O)Nc3ccccc3F)c2)on1 | microbial growth | broth dilution | ATCC29213 |  |  | MIC | > 64 µg/mL |
| CC1(C)S[C@@H]2[C@H](NC(=O)[C@H](N)c3ccccc3)C(=O)N2[C@H]1C(=O)O | microbial growth | well diffusion | ATCC25923 | 60000 µg/mL |  | inhibition zone | 35 mm |
| Cc1ccc2nc(-c3ccc([N+](=O)[O-])cc3)n(Cc3ccc(Cl)cc3)c2c1 | microbial growth | broth dilution | ATCC43300 MRSA |  | drug-resistant strain | MIC | 8 µg/mL (≈ 21.2 µM) |
| COC(=O)c1cc(-c2cccc(NC(=O)Nc3cccc(Cl)c3)c2)on1 | microbial growth | broth dilution | ATCC29213 |  |  | MIC | > 64 µg/mL |
| CCOc1ccc(-c2nc3ccccc3[nH]2)cc1 | microbial growth | broth dilution | ATCC43300 MRSA |  | drug-resistant strain | MIC | 512 µg/mL (≈ 2150 µM) |
| COC(=O)c1cc(-c2cccc(NC(=S)Nc3ccc(F)c(Cl)c3)c2)on1 | microbial growth | broth dilution | ATCC29213 |  |  | MIC | > 64 µg/mL |
| Cc1c(NN=C(C#N)C2=NC(=O)CS2)c(=O)n(-c2ccccc2)n1C | microbial killing | broth dilution |  |  |  | MBC | 1 µg/mL |
| O=C(O)c1cn(C2CC2)c2cc(N3CCNCC3)c(F)cc2c1=O | microbial growth | broth dilution | ATCC43300 MRSA |  | drug-resistant strain | MIC | 16 µg/mL (≈ 48.3 µM) |
| COC(=O)c1cc(-c2cccc(NC(=O)Nc3ccc(C(F)(F)F)cc3)c2)on1 | microbial growth | broth dilution | ATCC29213 |  |  | MIC | 8 to 16 µg/mL (≈ 19.7 to 39.5 µM) |
| COc1ccc(-c2nc3ccccc3[nH]2)cc1OC | microbial growth | broth dilution | ATCC43300 MRSA |  | drug-resistant strain | MIC | 256 µg/mL (≈ 1010 µM) |
| COC(=O)c1cc(-c2cccc(NC(=O)Nc3ccc(Cl)c(C(F)(F)F)c3)c2)on1 | microbial growth | broth dilution | ATCC29213 |  |  | MIC | > 64 µg/mL |
